We go through 43 compounds from ChEMBL document CHEMBL1146752, “Oxamyl dipeptide caspase inhibitors developed for the treatment of stroke” (Bioorg Med Chem Lett, 2004).

Assay [1] has as its system Jurkat. The assay can be described thus: Inhibitory activity evaluated against human jurkat cell line in cellular assay. The class given is functional, cell-based. An outline of the steps:
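Human Jurkat cells, in an assay where caspase-8 is relevant but other caspases also contribute. Run for 24 h at 37 °C. Read-out is IC50 (µM).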

The species named for assay [2] is Rattus norvegicus. As to the kind of experiment: Inhibitory activity evaluated against rat Con A embryonic cortical neurons in cellular assay. Format: functional.
The test system of assay [3] is SKW 6.4. As to the kind of experiment: Inhibitory activity was evaluated against human SKW 6.4 cell line in cellular assay. The class given is functional, cell-based. An outline of the steps:
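Cellular assay (Con A; SKW 6.4 cells) run for 24 h at 37 °C. Read-out is IC50 (µM).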

In assay [4] the test system is THP-1. As to the kind of experiment: Inhibitory activity evaluated against human THP-1 cell line in cellular assay. The class given is functional, cell-based. In short, it runs like this:
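Human cells (monocytes; THP-1 line) in a caspase-1-dependent cellular assay run for 24 h at 37 °C. Read-out is IC50 (µM).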

As for `CC(C)[C@H](NC(=O)C(=O)Nc1ccccc1-c1ccccc1)C(=O)N[C@@H](CC(=O)O)C(=O)COc1c(F)c(F)cc(F)c1F`, the IC50 in assay [1] stood at 0.2 µM; in assay [2] it was 2.5 µM; in assay [3] it was 0.48 µM; in assay [4], 0.16 µM.
As for `CC(C)[C@H](NC(=O)C(=O)Nc1cccc(Oc2ccccc2)c1)C(=O)N[C@@H](CC(=O)O)C(=O)COc1c(F)c(F)cc(F)c1F`, the IC50 is 1.15 µM in assay [1], 1.1 µM in assay [2], 2 µM in assay [3] and 1.85 µM in assay [4].
On the same counts, the results for `CC(C)[C@H](NC(=O)C(=O)Nc1c(F)c(F)c(F)c(F)c1F)C(=O)N[C@@H](CC(=O)O)C(=O)COc1c(F)c(F)cc(F)c1F` are 0.39 µM, 2.9 µM, 14 µM and 0.47 µM.
For `CC(C)[C@H](NC(=O)C(=O)NNc1ccccc1)C(=O)N[C@@H](CC(=O)O)C(=O)COc1c(F)c(F)cc(F)c1F`, the IC50 was found to be 2.35 µM in assay [1], 20 µM in assay [2], 9.9 µM in assay [3] and 6.58 µM in assay [4].
For the compound `CC(C)[C@H](NC(=O)C(=O)NN(c1ccccc1)c1ccccc1)C(=O)N[C@@H](CC(=O)O)C(=O)COc1c(F)c(F)cc(F)c1F`, the IC50 in assay [1] was found to be 0.19 µM; in assay [2] it was 4.87 µM; in assay [3] it was 2.24 µM; in assay [4] it was 0.78 µM.
On to `COc1ccccc1NC(=O)C(=O)N[C@H](C(=O)N[C@@H](CC(=O)O)C(=O)COc1c(F)c(F)cc(F)c1F)C(C)C`, for which the IC50 in assay [1] worked out at 0.31 µM; in assay [2], 2.5 µM; in assay [3], 1.2 µM; in assay [4], 0.4 µM.
`O=C(O)C[C@H](NC(=O)C(NC(=O)C(=O)Nc1cccc2ccccc12)C1CCCCC1)C(=O)COc1c(F)c(F)cc(F)c1F` (stereo partly drawn): the IC50 in assay [2] worked out at 1.5 µM; in assay [4], 1.44 µM.
Turning to `CC(C)[C@H](NC(=O)C(=O)Nc1ccccc1Br)C(=O)N[C@@H](CC(=O)O)C(=O)COc1c(F)c(F)cc(F)c1F`, the IC50 in assay [1] was 0.356 µM; in assay [2], 0.4 µM; in assay [4], 0.54 µM.
As to `CC(C)[C@H](NC(=O)C(=O)Nc1cccc2ccccc12)C(=O)N[C@@H](CC(=O)O)C(=O)COP(=O)(c1ccccc1)c1ccccc1`, the IC50 in assay [2] and in assay [4] was 0.65 µM each time.
As to `CCCCCCCNC(=O)C(=O)N[C@H](C(=O)N[C@@H](CC(=O)O)C(=O)COc1c(F)c(F)cc(F)c1F)C(C)C`, the IC50 in assay [1] is 1.28 µM; in assay [2], 7 µM; in assay [3] it was 7.8 µM; in assay [4], 7.71 µM.
`CC(C)[C@H](NC(=O)C(=O)Nc1cccc2ccccc12)C(=O)N[C@@H](CC(=O)O)C(=O)COc1c(F)cc(F)cc1F`: the IC50 is 0.0052 µM in assay [1] and 0.3 µM in assay [2].
Turning to `CC(C)[C@H](NC(=O)C(=O)Nc1ccccn1)C(=O)N[C@@H](CC(=O)O)C(=O)COc1c(F)c(F)cc(F)c1F`, the IC50 amounted to 0.14 µM in assay [1], 9.4 µM in assay [2], 2.2 µM in assay [3] and 1.43 µM in assay [4].
For the compound `CC(C)[C@H](NC(=O)C(=O)NN(C(=O)c1ccccc1)c1ccccc1)C(=O)N[C@@H](CC(=O)O)C(=O)COc1c(F)c(F)cc(F)c1F`, the IC50 in assay [1] was found to be 0.07 µM; in assay [2] it was 2.3 µM; in assay [3], 2.01 µM; in assay [4], 0.63 µM.
For the compound `CC(C)[C@H](NC(=O)C(=O)NC1CCCc2ccccc21)C(=O)N[C@@H](CC(=O)O)C(=O)COc1c(F)c(F)cc(F)c1F` (stereo partly drawn), the IC50 in assay [1] worked out at 0.37 µM; in assay [2] it was 2.4 µM; in assay [3], 0.86 µM; in assay [4], 2.91 µM.
In the case of `CC(C)(C)C(NC(=O)C(=O)Nc1cccc2ccccc12)C(=O)N[C@@H](CC(=O)O)C(=O)COc1c(F)c(F)cc(F)c1F` (stereo partly drawn), the values for the IC50 in assay [2] and in assay [4] were 2.9 µM and 0.27 µM, respectively.
With `CC(C)C[C@H](NC(=O)C(=O)Nc1cccc2ccccc12)C(=O)N[C@@H](CC(=O)O)C(=O)COc1c(F)c(F)cc(F)c1F`, the IC50 in assay [1] came out at 2.5 µM; in assay [2], 2.58 µM.
Turning to `O=C(O)C[C@H](NC(=O)[C@H](CCc1ccccc1)NC(=O)C(=O)Nc1cccc2ccccc12)C(=O)COc1c(F)c(F)cc(F)c1F`, the results for the IC50 in assay [2] and in assay [4] were 3 µM and 7.53 µM, respectively.
With `COc1cc(CNC(=O)C(=O)N[C@H](C(=O)N[C@@H](CC(=O)O)C(=O)COc2c(F)c(F)cc(F)c2F)C(C)C)cc(OC)c1OC`, the half-maximal inhibitory concentration (IC50) was 1.55 µM in assay [1], 9 µM in assay [2], 18.3 µM in assay [3] and 3.5 µM in assay [4].
As for `CC(C)[C@H](NC(=O)C(=O)Nc1cc(C(C)(C)C)ccc1C(C)(C)C)C(=O)N[C@@H](CC(=O)O)C(=O)COc1c(F)c(F)cc(F)c1F`, the IC50 in assay [1] is 0.017 µM; in assay [2] it was 2 µM; in assay [3], 1.87 µM; in assay [4], 2.64 µM.
On the same counts, the results for `CC(C)[C@H](NC(=O)C(=O)Nc1ccncc1)C(=O)N[C@@H](CC(=O)O)C(=O)COc1c(F)c(F)cc(F)c1F` are 15.8 µM, 50 µM, 30.1 µM and 5.67 µM.
In the case of `CC(C)[C@H](NC(=O)C(=O)Nc1cccc2ccccc12)C(=O)N[C@@H](CC(=O)O)C(=O)COC(=O)c1c(Cl)cccc1Cl`, the IC50 was 0.0043 µM in assay [1] and 0.35 µM in assay [2].
On to `O=C(O)C[C@H](NC(=O)[C@H](Cc1ccccc1)NC(=O)C(=O)Nc1cccc2ccccc12)C(=O)COc1c(F)c(F)cc(F)c1F`, for which the IC50 in assay [2] worked out at 2.7 µM; in assay [4], 1.26 µM.
For `CCCCC(NC(=O)C(=O)Nc1cccc2ccccc12)C(=O)N[C@@H](CC(=O)O)C(=O)COc1c(F)c(F)cc(F)c1F` (stereo partly drawn), the IC50 in assay [2] amounted to 1 µM.
Take `CC(C)[C@H](NC(=O)C(=O)Nc1ccccc1Cc1ccccc1)C(=O)N[C@@H](CC(=O)O)C(=O)COc1c(F)c(F)cc(F)c1F`: the half-maximal inhibitory concentration (IC50) in assay [1] was found to be 0.009 µM; in assay [2] it was 2 µM; in assay [3], 1.56 µM; in assay [4], 0.18 µM.
Consider `COC(=O)c1cc(OCC(=O)[C@H](CC(=O)O)NC(=O)[C@@H](NC(=O)C(=O)Nc2cccc3ccccc23)C(C)C)no1`, for which the figures for the IC50 in assay [2] and in assay [4] were 9 µM and 0.28 µM, respectively.
For the compound `CC(C)[C@H](NC(=O)C(=O)Nc1cccc2cc3ccccc3cc12)C(=O)N[C@@H](CC(=O)O)C(=O)COc1c(F)c(F)cc(F)c1F`, the IC50 amounted to 0.01 µM in assay [1], 0.85 µM in assay [2], 1.96 µM in assay [3] and 0.22 µM in assay [4].
`O=C(O)C[C@H](NC(=O)C1Cc2ccccc2N1C(=O)C(=O)Nc1cccc2ccccc12)C(=O)COc1c(F)c(F)cc(F)c1F` (stereo partly drawn): the IC50 in assay [2] worked out at 50 µM; in assay [4], 22.1 µM.
Turning to `CC(C)[C@H](NC(=O)C(=O)Nc1cccc2ccccc12)C(=O)N[C@@H](CC(=O)O)C(=O)COc1ccnc(C(F)(F)F)n1`, the half-maximal inhibitory concentration (IC50) in assay [2] amounted to 2 µM; in assay [4] it was 0.25 µM.
Consider `CC(C)C[C@H](NC(=O)C(=O)Nc1cccc2ccccc12)C(=O)N[C@@H](CC(=O)O)C(=O)COC(=O)c1c(Cl)cccc1Cl`, for which the IC50 in assay [1] came out at 1.3 µM; in assay [2], 0.5 µM.
`O=C(O)C[C@H](NC(=O)C1CCC(NC(=O)C(=O)Nc2cccc3ccccc23)C1)C(=O)COc1c(F)c(F)cc(F)c1F` (stereo partly drawn): the IC50 in assay [2] amounted to 2.5 µM; in assay [4], 0.93 µM.
In the case of `CC(C)[C@H](NC(=O)C(=O)Nc1cccc2ccccc12)C(=O)N[C@@H](CC(=O)O)C(=O)COP(C)(=O)c1ccccc1` (stereo partly drawn), the IC50 came out at 2 µM in assay [2] and 0.09 µM in assay [4].
Take `CC(C)[C@H](NC(=O)C(=O)Nc1cccc2ccccc12)C(=O)N[C@@H](CC(=O)O)C(=O)COc1c(F)cccc1F`: the figures for the IC50 in assay [2] and in assay [4] were 0.45 µM and 0.48 µM, respectively.
The matching figures for `CC(C)[C@H](NC(=O)C(=O)Nc1cccc2ccccc12)C(=O)N[C@@H](CC(=O)O)C(=O)COc1ccc2ccccc2c1`: 7.3 µM and 1.93 µM.
As to `CC(C)[C@H](NC(=O)C(=O)Nc1cccc2ccccc12)C(=O)N[C@@H](CC(=O)O)C(=O)COS(=O)c1ccccc1` (stereo partly drawn), the IC50 in assay [2] is more than 50 µM; in assay [4] it was 8.3 µM.
Regarding `CC(C)[C@H](NC(=O)C(=O)NOCc1ccccc1)C(=O)N[C@@H](CC(=O)O)C(=O)COc1c(F)c(F)cc(F)c1F`, the IC50 is 30.8 µM in assay [1], 15 µM in assay [2] and more than 32 µM in assay [4].
`CC(C)[C@H](NC(=O)C(=O)Nc1cccc2ccccc12)C(=O)N[C@@H](CC(=O)O)C(=O)COc1c(F)c(F)cc(F)c1F`: the IC50 came out at 0.0061 µM in assay [1] and 0.55 µM in assay [2].
On to `O=C(O)C[C@H](NC(=O)C(NC(=O)C(=O)Nc1cccc2ccccc12)c1ccccc1)C(=O)COc1c(F)c(F)cc(F)c1F` (stereo partly drawn), for which the IC50 in assay [2] came out at 0.5 µM; in assay [4] it was 2.77 µM.
`O=C(O)C[C@H](NC(=O)C1CCCCN1C(=O)C(=O)Nc1cccc2ccccc12)C(=O)COc1c(F)c(F)cc(F)c1F` (stereo partly drawn) displayed an IC50 in assay [2] of 16 µM.
In the case of `CC(C)[C@H](NC(=O)C(=O)N(C)c1cccc2ccccc12)C(=O)N[C@@H](CC(=O)O)C(=O)COc1c(F)c(F)cc(F)c1F`, the results for the IC50 in assay [1], in assay [2] and in assay [3] were more than 100 µM, more than 50 µM and more than 100 µM, respectively.
For the compound `CC(C)[C@H](NC(=O)C(=O)NC(c1ccccc1)c1ccccc1)C(=O)N[C@@H](CC(=O)O)C(=O)COc1c(F)c(F)cc(F)c1F`, the IC50 is more than 200 µM in assay [1], 7.3 µM in assay [2] and 0.17 µM in assay [4].
For the compound `CC(C)[C@H](NC(=O)C(=O)Nc1cccc2ccccc12)C(=O)N[C@@H](CC(=O)O)C(=O)COc1cccc2ccccc12`, the IC50 was found to be 2.7 µM in assay [2] and 3.06 µM in assay [4].
As for `CC(C)[C@H](NC(=O)C(=O)Nc1cccc2ccccc12)C(=O)N[C@@H](CC(=O)O)C(=O)COc1ccc(-c2ccccc2)cc1`, the IC50 was more than 50 µM in assay [2] and 1.12 µM in assay [4].
Turning to `CC(C)C[C@H](NC(=O)C(=O)Nc1cccc2ccccc12)C(=O)N[C@@H](CC(=O)O)C(=O)COc1c(F)cc(F)cc1F`, the IC50 in assay [1] worked out at 0.535 µM; in assay [2], 4.61 µM.

As usually defined, the IC50 is the concentration needed to halve the response being measured. The low end stands for higher potency, the high end for lower potency.
